Measured values gathered from unrelated publications.
pIC50, pKi: −log10 of the molar value.
Target: 5-hydroxytryptamine receptor 1A (HTR1A, Homo sapiens, UniProt P08908)
One construct used (P08908 1-422): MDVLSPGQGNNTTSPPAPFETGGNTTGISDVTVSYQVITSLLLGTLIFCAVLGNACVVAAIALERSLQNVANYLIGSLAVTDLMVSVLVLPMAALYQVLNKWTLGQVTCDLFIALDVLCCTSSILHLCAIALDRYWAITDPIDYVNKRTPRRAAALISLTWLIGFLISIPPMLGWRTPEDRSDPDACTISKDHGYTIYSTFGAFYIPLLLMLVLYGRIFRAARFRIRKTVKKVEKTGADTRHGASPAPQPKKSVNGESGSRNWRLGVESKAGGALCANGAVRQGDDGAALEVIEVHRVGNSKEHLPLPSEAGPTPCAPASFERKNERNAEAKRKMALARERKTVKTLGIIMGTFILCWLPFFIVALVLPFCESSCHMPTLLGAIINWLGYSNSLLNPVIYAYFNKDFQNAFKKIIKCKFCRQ

CN1C[C@@H](CO)C=C2c3cccc4[nH]cc(c34)C[C@H]21
pIC50 (ligand displacement; radioligand): 8.64

C[C@H](N)Cn1ncc2ccc3c(c21)CCCO3
pKi (cell-free assay; radioligand): 6.53

CC[C@@H](CO)NC(=O)[C@@H]1C=C2c3cccc4c3c(cn4C)C[C@H]2N(C)C1
pKi (cell-free assay): 7.15

NCCc1c[nH]c2cc(F)ccc12
pKi (ligand displacement; radioligand): 6.57

CC(CCc1ccccc1)NC(C)C(O)c1ccc(O)cc1 (stereo not drawn)
pIC50 (calcium signal; antagonist): 4.93

NCCc1c[nH]c2cccc(O)c12
pKi (ligand displacement; radioligand): 7.36

CCCCCNC(=N)N/N=C/c1c[nH]c2ccc(OC)cc12
pIC50 (ligand displacement; radioligand): 6.84

COCCCN1CCN(c2ccccc2OC)CC1
pKi (cell-free assay): 6.96

CN(C)CCc1c[nH]c2cccc(O)c12
pKi (ligand displacement; radioligand): 7.08
